The values that follow come from ChEMBL document CHEMBL1130047, “Synthesis, structure, and antiproliferative activity of selenophenfurin, an inosine 5'-monophosphate dehydrogenase inhibitor analogue of selenazofurin” (J Med Chem, 1997).

Test [1] deals with CCRF-SB. Kind of test: (§1) Compound was tested for antiproliferative activity against CCRF-SB, human acute B-lymphoblastic leukemia. The class given is functional, cell-based. The method, boiled down:
(§2)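 Exponentially growing cells were seeded at 1 × 10⁵ cells/mL in growth medium and exposed to various compound concentrations for 96 h at 37 °C. Viability was read by MTT. Growth at each concentration was taken as % of untreated controls, and IC50 (concentration reducing viability by 50%) was derived by linear regression.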

For test [2], the system named is HT-29. Kind of test: Compound was tested for antiproliferative activity against HT29, human colon adenocarcinoma. The class given is functional, cell-based. The method, boiled down:
(§3)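 Exponentially growing solid-tumour-derived cells were seeded at 5 × 10⁴ cells/mL and left to adhere for 16 h before drug addition, across a range of concentrations. Growth was expressed as % of untreated controls, and IC50 (concentration reducing cell viability by 50%) was obtained by linear regression.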

Test [3] deals with HeLa. Kind of test: Compound was tested for antiproliferative activity against HeLa, human cervix carcinoma. The class given is functional, cell-based. The method, boiled down: as §3
The subject of test [4] is 5637. Kind of test: Compound was tested for antiproliferative activity against 5637, human bladder carcinoma cell line. Format: functional, cell-based. The method, boiled down: as §3
In test [5] the test system is K562. Briefly: Compound was tested for its influence on the IMP (Inosine 5`-monophosphate) ribonucleotide level in K562 cells. The class given is functional, Homo sapiens. The method, boiled down: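 K562 cells (1 × 10⁷) given 10 µM agent or saline for 2 h at 37 °C, washed in cold saline, extracted with cold 10% trichloroacetic acid, neutralized with 0.5 M tri-n-octylamine in freon; IMP measured by strong anion-exchange HPLC, reported as percent of saline control (control in nmol/g).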

Test [6] concerns CCRF-CEM. Kind of test: (§4) Compound was tested for antiproliferative activity against CCRF-CEM, human acute T-lymphoblastic leukemia. Format: functional, cell-based. The method, boiled down: as §2
The target of test [7] is T1, Inosine-5'-monophosphate dehydrogenase (IMPDH) (Homo sapiens) (UniProt P20839+P12268). Briefly: Compound was tested for its effect on IMPDH (Inosine 5`-monophosphate dehydrogenase) activity in K562 cells. Format: functional, cell-based. Particulars: scale: (nM of XMP formed) hr-1. The method, boiled down:
(§5)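 Log-phase K562 cells (1 × 10⁶ cells/mL) were given 10 µM agent or saline for 2 h at 37 °C. They were then washed and lysed in Tris-HCl pH 7.4/NaCl/MgCl₂/0.5% NP-40/aprotinin, and the 13000g supernatant served as enzyme. The reaction ran 30 min at 37 °C, stopped by heating at 95 °C for 1 min. Radioactivity was trapped in KOH and counted by scintillation, giving nmol XMP/mg protein/h and % inhibition against saline.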

In test [8] the test system is K562. Kind of test: Compound was tested for its influence on the GMP (guanosine monophosphate) ribonucleotide level in K562 cells. The class given is functional, Homo sapiens. The method, boiled down:
(§6)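 K562 cells in culture (1 × 10⁷) were incubated with 10 µM agent or saline for 2 h at 37 °C, then washed with cold saline. Extraction used cold 10% trichloroacetic acid, followed by neutralisation with 0.5 M tri-n-octylamine in freon. Nucleotides were measured by HPLC on a strong anion-exchange (SAX) column, with levels in nmol/g and % of saline control.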

For test [9], the system named is WIL2-NS. Kind of test: Compound was tested for antiproliferative activity against Wil2-NS, human splenic lymphoblastoid cells. The class given is functional, cell-based. The method, boiled down:
as §2

Test [10] deals with K562. Briefly: Compound was tested for its influence on the GTP (guanosine triphosphate) ribonucleotide level in K562 cells. Format: functional, Homo sapiens. The method, boiled down: as §6
Test [11] relates to MOLT-4. Kind of test: (§7) Compound was tested for antiproliferative activity against MOLT-4, human acute T-lymphoblastic leukemia. Format: functional, cell-based. The gist of the method: as §2
Test [12] concerns CHO-K1. Kind of test: Compound was tested for antiproliferative activity against CHO-K1, Chinese hamster ovary. Format: functional, cell-based. Particulars: Cricetulus griseus. The gist of the method:
as §3

The test system of test [13] is K562. Kind of test: (§8) Compound was tested for antiproliferative activity against K562, human erythroid leukemia. Format: functional, cell-based. The method, boiled down:
as §2

Test [14] deals with Raji. Briefly: Compound was tested for antiproliferative activity against Raji, human Burkitt lymphoma. The class given is functional, cell-based. The method, boiled down:
as §2

Test [15] addresses T1, Inosine-5'-monophosphate dehydrogenase (IMPDH) (Homo sapiens). Briefly: (§9) Compound was tested for its inhibition against IMPDH from human myelogenous leukemia in K562 cells. The settings on record: concentration not given here. Format: functional, cell-based. The method, boiled down: as §5
Test [16] has as its system L1210. Kind of test: (§10) Compound was tested for antiproliferative activity against L1210, murine lymphocytic leukemia. The class given is functional, cell-based. The settings on record: Mus musculus. The method, boiled down:
as §2

The test system of test [17] is ACHN. Kind of test: Compound was tested for antiproliferative activity against ACHN, human renal adenocarcinoma. The class given is functional, cell-based. The method, boiled down:
as §3

The test system of test [18] is K562. Kind of test: Compound was tested for its influence on the GDP (guanosine diphosphate) ribonucleotide level in K562 cells. The class given is functional, Homo sapiens. The gist of the method:
as §6

Test [19] has as its system K562. Kind of test: Compound was tested for its influence on the IMP (Inosine 5`-monophosphate) ribonucleotide level of K562 cells in culture. Format: functional, Homo sapiens. The method, boiled down: as §6
The test system of test [20] is CCRF-CEM. The test is described as §4. Format: functional, cell-based. The gist of the method: (§11)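 Suspension leukemia/lymphoma cells in exponential growth resuspended at 1 × 10⁵ cells/mL in growth medium with various compound concentrations; viability read by MTT after 96 h at 37 °C. Growth given as percentage of untreated controls; IC50 (concentration reducing viability 50%) from linear regression.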
This is another data set of the same source.

The test system of test [21] is CHO-K1. Briefly: Compound was tested for antiproliferative activity against CHO-K1, Chinese hamster ovary cells. Format: functional, cell-based. The settings on record: Cricetulus griseus. The gist of the method: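 Solid tumor-derived adherent cells seeded at 5 × 10⁴ cells/mL in exponential growth, allowed 16 h to attach before drug addition; viability by MTT method. Growth expressed as percent of untreated controls, IC50 obtained by linear regression.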

Test [22] relates to MOLT-4. The description is as §7. The class given is functional, cell-based. The method, boiled down:
as §11
This is another data set of the same source.

Test [23] deals with L1210. The description is as §10. The class given is functional, cell-based. The settings on record: Mus musculus. The method, boiled down: as §11
The source holds these as a separate data set.

Test [24] concerns the target T1, Inosine-5'-monophosphate dehydrogenase (IMPDH) (Homo sapiens). The test is described as §9. The class given is functional, cell-based. The settings on record: concentration not given here. This is another data set of the same source.
The target is the same in test [25]. Briefly: Compound was tested for its effect on IMPDH (Inosine 5`-monophosphate dehydrogenase) activity in K562 cells in culture. The class given is functional, cell-based. Particulars: scale: (nM of XMP formed) hr-1.
In test [26] the test system is K562. The test is described as §8. The class given is functional, cell-based. The gist of the method: as §11
The source holds these as a separate data set.

Test [27] concerns the target T1, Inosine-5'-monophosphate dehydrogenase (IMPDH) (Homo sapiens). Briefly: Compound was tested for its inhibition against IMPDH from human myelogenous leukemia K562 cells in culture. Format: functional, cell-based. The settings on record: concentration not given here.
The target is the same in test [28]. Kind of test: Compound was tested for its effect on IMPDH (Inosine 5`-monophosphate dehydrogenase) activity of K562 cells in culture. The class given is functional, cell-based. Particulars: scale: (nM of XMP formed) hr-1.
For test [29], the system named is CCRF-SB. The description is as §1. Format: functional, cell-based. The gist of the method: as §11
This is another data set of the same source.

T1 sequence (P20839 whole entry, looked up, other chains not shown): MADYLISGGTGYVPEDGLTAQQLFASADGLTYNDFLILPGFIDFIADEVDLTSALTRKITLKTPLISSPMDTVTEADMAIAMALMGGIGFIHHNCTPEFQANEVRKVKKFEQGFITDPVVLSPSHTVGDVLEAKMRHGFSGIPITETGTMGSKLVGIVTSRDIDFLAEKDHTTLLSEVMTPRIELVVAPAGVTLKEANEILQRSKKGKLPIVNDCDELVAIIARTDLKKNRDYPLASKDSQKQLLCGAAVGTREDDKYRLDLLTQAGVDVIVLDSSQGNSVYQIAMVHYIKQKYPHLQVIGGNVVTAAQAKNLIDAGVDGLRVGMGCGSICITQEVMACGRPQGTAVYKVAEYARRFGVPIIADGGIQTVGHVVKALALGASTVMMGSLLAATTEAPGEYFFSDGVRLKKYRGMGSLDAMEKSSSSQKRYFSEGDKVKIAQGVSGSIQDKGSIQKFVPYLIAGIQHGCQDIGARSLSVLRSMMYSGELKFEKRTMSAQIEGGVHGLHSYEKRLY

Consider `NC(=O)c1c[se]c([C@@H]2O[C@H](CO)[C@@H](O)[C@H]2O)c1`, for which the IC50 in [1] turned out to be 0.9 µM; in test [2], 3.5 µM; in [3], 6.4 µM; in test [4], 1.2 µM; in test [6] it was 0.3 µM; in test [9], 0.7 µM. Further, the IC50 in test [11] is 0.3 µM; in test [12], 2.9 µM; in [13] it was 0.45 µM; in test [14], 0.9 µM; in test [16], 0.3 µM; in test [17] it was 9.9 µM. The Control in test [5] came to 1464%; in test [8], 0%; in test [10], 42%; in test [18], 61%. In [7], this compound gave an IMPDH activity of 1.06. In test [15], this compound gave an inhibition of 76%.

With `NC(=O)c1c[se]c([C@@H]2O[C@H](CO)[C@@H](O)[C@H]2O)n1`, the IC50 in [1] amounted to 1.5 µM; in test [2], 7.7 µM; in [3], 7.9 µM; in test [4], 2.3 µM; in test [6], 1.2 µM; in [9], 1.2 µM. Further, the IC50 in test [11] was 0.6 µM; in test [12], 0.6 µM; in test [13] it was 0.5 µM; in [14], 1.6 µM; in test [16], 0.5 µM; in [17], 13.8 µM. The IMPDH activity in test [7] stood at 1.01. Besides, the Control is on record as 0% in test [8], 50% in test [10], 1043% in test [19] and 59% in [18]. Also, the inhibition in [15] turned out to be 80%.

Turning to `NC(=O)c1csc([C@@H]2O[C@H](CO)[C@@H](O)[C@H]2O)c1`, the half-inhibitory concentration (IC50) stood at 6.4 µM in test [1]; 40 µM in test [2]; 3.5 µM in test [20]; 90 µM in test [3]; 17 µM in [4]; 55 µM in [21]. Besides, the IC50 was found to be 2.9 µM in test [22]; 5.8 µM in test [9]; 1.7 µM in [23]; 2.3 µM in test [13]; 8.7 µM in test [14]; 79 µM in [17]. The Control is on record as 703% in test [5], 0% in test [8], 60% in test [10] and 66% in test [18]. The same compound gave an inhibition in [24] of 52%. For the same compound, the IMPDH activity in test [25] was 2.62.

For the compound `NC(=O)c1csc([C@@H]2O[C@H](CO)[C@@H](O)[C@H]2O)n1` [TIAZOFURIN], the half-inhibitory concentration (IC50) in test [26] was 2.5 µM; in test [2] it was 100 µM; in [20], 10 µM; in test [3], 100 µM; in test [4], 24 µM; in [21] it was 6.4 µM. The concentration for half-maximal inhibition (IC50) is 5.2 µM in test [22]; 5.7 µM in test [9]; 2.9 µM in test [23]; 7.5 µM in [29]; 8.2 µM in test [14]; more than 100 µM in test [17]. Also, the Control in test [5] is 1033%; in test [8], 0%; in [10], 55%; in [18] it was 89%. Further, the inhibition in test [27] is 59%. In addition, in test [28], the IMPDH activity amounted to 2.07.

The IC50 is the midpoint of a concentration-inhibition curve. As a reminder, the inhibition is the relative decrease from the control value, in per cent.
